Data: ChEMBL document CHEMBL3286381 (J Med Chem, 2014)
The source made the active and inactive calls. The rule behind the calls is not given here.

Key:
[1] = target: T1, Ectonucleoside triphosphate diphosphohydrolase 1 (Homo sapiens) (UniProt P49961); assay: Inhibition of human NTPDase-1 using ATP as substrate assessed as inorganic phosphate release at 100 uM after 15 mins relative to control
T1 sequence (whole entry): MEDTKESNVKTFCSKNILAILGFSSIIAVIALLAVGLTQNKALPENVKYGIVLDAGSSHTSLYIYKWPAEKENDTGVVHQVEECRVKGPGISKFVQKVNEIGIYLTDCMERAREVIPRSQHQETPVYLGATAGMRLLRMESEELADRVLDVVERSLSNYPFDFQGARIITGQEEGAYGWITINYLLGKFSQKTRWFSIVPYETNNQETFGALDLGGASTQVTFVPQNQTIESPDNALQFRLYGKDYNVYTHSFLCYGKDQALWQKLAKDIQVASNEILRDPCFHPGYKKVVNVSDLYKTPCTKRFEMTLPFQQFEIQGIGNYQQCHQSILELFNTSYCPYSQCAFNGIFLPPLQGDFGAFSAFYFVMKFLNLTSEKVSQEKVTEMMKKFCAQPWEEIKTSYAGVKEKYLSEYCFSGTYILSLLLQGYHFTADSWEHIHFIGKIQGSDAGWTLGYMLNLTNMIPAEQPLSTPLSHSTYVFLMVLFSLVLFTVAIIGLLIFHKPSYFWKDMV
Method in brief: (§1)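 Protein extracts are from COS-7 cells transiently transfected with human NTPDase1, 2, 3 or 8. Extract is preincubated for 3 min at 37 °C in Tris–Ringer buffer (pH 7.3). […] Three experiments in triplicate.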

[2] = target: P2Y purinoceptor 1 (Homo sapiens) (UniProt P47900); assay: Agonist activity at human P2Y1 receptor expressed in human 1321N1 cells assessed as increase of intracellular calcium level up to 10 uM after 30 mins using fura-2 AM by fluorescence assay; format: functional, cell-based
[3] = target: T2, Ectonucleotide pyrophosphatase/phosphodiesterase family member 1 (Homo sapiens) (UniProt P22413); assay: Inhibition of human NPP1 using ATP as substrate at 100 uM after 20 mins by reversed-phase HPLC analysis
T2 sequence (whole entry): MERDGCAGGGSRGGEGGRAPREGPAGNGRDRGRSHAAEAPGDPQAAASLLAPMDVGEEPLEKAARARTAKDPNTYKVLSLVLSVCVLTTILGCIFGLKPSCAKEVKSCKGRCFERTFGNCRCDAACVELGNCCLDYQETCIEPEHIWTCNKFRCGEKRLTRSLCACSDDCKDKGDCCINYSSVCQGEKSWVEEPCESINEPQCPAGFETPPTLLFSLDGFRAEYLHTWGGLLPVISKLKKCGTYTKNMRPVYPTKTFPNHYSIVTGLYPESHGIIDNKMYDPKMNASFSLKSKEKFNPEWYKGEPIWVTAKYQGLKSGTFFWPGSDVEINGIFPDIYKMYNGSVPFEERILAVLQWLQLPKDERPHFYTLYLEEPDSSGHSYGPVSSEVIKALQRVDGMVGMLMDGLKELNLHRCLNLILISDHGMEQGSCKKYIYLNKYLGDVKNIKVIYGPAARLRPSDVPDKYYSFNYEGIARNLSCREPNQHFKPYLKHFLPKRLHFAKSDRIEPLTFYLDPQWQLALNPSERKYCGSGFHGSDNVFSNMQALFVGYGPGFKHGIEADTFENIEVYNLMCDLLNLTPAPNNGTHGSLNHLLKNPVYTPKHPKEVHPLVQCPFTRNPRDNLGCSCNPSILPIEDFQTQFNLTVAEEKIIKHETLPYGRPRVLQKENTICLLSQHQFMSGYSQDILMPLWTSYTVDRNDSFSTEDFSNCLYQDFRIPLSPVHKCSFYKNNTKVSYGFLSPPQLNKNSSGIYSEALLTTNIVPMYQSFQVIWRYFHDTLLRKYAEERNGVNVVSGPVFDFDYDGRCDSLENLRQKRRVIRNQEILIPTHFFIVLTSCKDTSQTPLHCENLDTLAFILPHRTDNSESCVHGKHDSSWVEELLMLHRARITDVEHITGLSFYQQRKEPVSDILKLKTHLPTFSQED

[4] = target: T2, Ectonucleotide pyrophosphatase/phosphodiesterase family member 1 (Homo sapiens); assay: Inhibition of human NPP1 using pNP-TMP as substrate at 100 uM after 20 mins by reversed-phase HPLC analysis
[5] = target: T3, Ectonucleoside triphosphate diphosphohydrolase 2 (Homo sapiens) (UniProt Q9Y5L3); assay: Inhibition of human NTPDase-2 using ATP as substrate assessed as inorganic phosphate release at 100 uM after 15 mins relative to control; method in brief: as §1
T3 sequence (whole entry): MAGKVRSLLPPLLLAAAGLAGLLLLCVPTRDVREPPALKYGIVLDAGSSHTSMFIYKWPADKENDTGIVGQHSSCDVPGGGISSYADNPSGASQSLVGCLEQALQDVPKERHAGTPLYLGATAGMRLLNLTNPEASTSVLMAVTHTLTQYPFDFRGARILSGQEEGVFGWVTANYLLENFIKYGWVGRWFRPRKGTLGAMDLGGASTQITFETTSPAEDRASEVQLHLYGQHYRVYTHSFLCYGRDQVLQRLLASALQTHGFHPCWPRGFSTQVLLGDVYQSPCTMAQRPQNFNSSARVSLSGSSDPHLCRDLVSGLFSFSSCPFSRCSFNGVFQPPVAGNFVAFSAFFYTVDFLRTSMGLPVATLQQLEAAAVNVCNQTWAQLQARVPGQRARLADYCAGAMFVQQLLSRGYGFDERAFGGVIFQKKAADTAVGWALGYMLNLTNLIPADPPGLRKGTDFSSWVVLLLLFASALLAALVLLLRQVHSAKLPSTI

[6] = target: T4, P2Y purinoceptor 11 (Homo sapiens) (UniProt Q96G91); assay: Agonist activity at human P2Y11 receptor expressed in human 1321N1 cells assessed as increase of intracellular calcium level after 30 mins using fura-2 AM by fluorescence assay relative to ATP; format: functional, cell-based
T4 sequence (whole entry): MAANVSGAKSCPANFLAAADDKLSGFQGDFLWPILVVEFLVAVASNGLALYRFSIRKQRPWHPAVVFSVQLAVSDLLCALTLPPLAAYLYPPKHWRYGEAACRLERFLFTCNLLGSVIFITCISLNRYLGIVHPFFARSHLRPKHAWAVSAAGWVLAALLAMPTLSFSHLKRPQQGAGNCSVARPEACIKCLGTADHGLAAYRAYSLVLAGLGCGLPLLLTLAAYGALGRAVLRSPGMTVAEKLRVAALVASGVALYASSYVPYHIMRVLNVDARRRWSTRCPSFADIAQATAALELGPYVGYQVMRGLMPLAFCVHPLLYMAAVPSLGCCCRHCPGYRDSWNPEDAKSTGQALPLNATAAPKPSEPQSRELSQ

P2Y purinoceptor 1 (Homo sapiens), sequence (P47900 whole entry): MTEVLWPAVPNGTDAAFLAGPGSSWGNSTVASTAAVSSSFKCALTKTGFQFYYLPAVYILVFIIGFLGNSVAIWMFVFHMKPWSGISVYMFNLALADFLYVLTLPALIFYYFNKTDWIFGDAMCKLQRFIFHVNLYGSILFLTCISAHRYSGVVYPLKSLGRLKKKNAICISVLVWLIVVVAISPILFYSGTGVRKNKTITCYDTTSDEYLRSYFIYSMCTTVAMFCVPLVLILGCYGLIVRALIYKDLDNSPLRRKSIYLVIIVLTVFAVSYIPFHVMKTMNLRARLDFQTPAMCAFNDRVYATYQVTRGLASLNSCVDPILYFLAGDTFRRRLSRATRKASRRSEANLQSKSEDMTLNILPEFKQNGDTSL

SMILES	inhibition [1] [%]	Activity [2]	inhibition [3]	inhibition [4] [%]	inhibition [5] [%]	fold change (FC) [6]
Nc1ncnc2c1ncn2[C@@H]1O[C@H](CO[P@](O)(=S)OP(=O)(O)CP(=O)(O)O)[C@@H](O)[C@H]1O	18.7	inactive	Active	> 90	15.4	–
Nc1ncnc2c1ncn2[C@@H]1O[C@H](COP(=O)(O)CP(=O)(O)OP(O)(O)=S)[C@@H](O)[C@H]1O	58.4	inactive	Active	> 90	16.3	6.7
Nc1ncnc2c1ncn2[C@@H]1O[C@H](CO[P@](O)(=S)OP(=O)(O)C(Cl)(Cl)P(=O)(O)O)[C@@H](O)[C@H]1O	0.5	inactive	Active	> 90	11.2	–
Nc1ncnc2c1ncn2[C@@H]1O[C@H](CO[P@@](O)(=S)OP(=O)(O)C(Cl)(Cl)P(=O)(O)O)[C@@H](O)[C@H]1O	0.5	inactive	Active	> 90	9.9	2.2
Nc1ncnc2c1ncn2[C@@H]1O[C@H](CO[P@@](O)(=S)OP(=O)(O)CP(=O)(O)O)[C@@H](O)[C@H]1O	21.6	inactive	Active	> 90	12.7	7.4
